# Sampled rows, rich in hits. Any-hit rate of the full collection: about 3.1%.
# Calb FLC – affects C. albicans growth with fluconazole; C. albicans CaCi-2 (fluconazole-resistant clinical isolate) + fluconazole, Alamar Blue growth, 48 h; growth inhibition, % (test concentration not listed); actives 0.57% (n = 300,000); AID 1979;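 active = growth inhibition above about 58% in most replicates, limit read from the data, passing the limit was not always enough; inconclusive = exactly half the replicates above a set limit; inactive = most replicates below a set limit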;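 note: all wells also contain fluconazole at 8 µg/ml as a sub-toxic cotreatment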
# HIF act – HIF pathway transcriptional activation; U2OS HRE-luciferase reporter, luminescence; normalized: DMSO 0%, desferrioxamine 100%; AID 1910; actives 0.32% (n = 300,000); activation, % at 7.5 µM (by protocol);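 active = mean activation of at least 10% of the iron chelator positive control signal, with at least half of replicates also reaching 10%; inconclusive = mean and replicate majority disagree about reaching 10%; inactive = mean and most replicates under 10%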
# PolyA inh – blocks polyadenylation in yeast reporter cells | S. cerevisiae SKY197-pL101 polyadenylation reporter, beta-gal luminescence; efflux-impaired pdr1/pdr3 knockout yeast; score 100 = 6 SD above DMSO | activity score, % at 12 µM | actives 0.02% (n = 300,000) | AID 1875;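 active = lowest replicate activity score at least 50, where 100 means six control SD above control mean; inconclusive = lowest score under 50 but half or more replicates reach 50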;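 note: yeast exposed to compound for 9 h at 30 °C; higher score means more reporter readthrough which indicates perturbed polyadenylation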
# Beta cell apopt – beta cell apoptosis inhibition. INS-1E cytokine-induced death, ATP luminescence, 48 h; percent of positive-control rescue, neutral wells zero. protection from apoptosis, % (concentration not given with the values). actives 0.8% (n = 300,000);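 active = Every replicate reaches about 75%, or at least half do and their mean reaches it too, limit read from the data; inconclusive = At least half of replicates reach the limit but their mean does not; inactive = Under half of replicates reach the limit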;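 note: higher means more ATP so stronger rescue from cytokine killing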
# T cruzi inh – T. cruzi replication inhibition; actives 1.4% (n = 300,000); inhibition, % (no concentration beside the values); AID 1885; T. cruzi beta-gal in NIH3T3, luminescence, 90 h;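 active = mean inhibition across valid replicates above about 55%, limit read from the data; inconclusive = mean below that limit but half or more replicates reach it; inactive = mean below it, under half of replicates reach it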;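 note: signal also drops with host cell toxicity which is not excluded here; higher percent means less beta-gal luminescence so fewer parasites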
#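 System – NIH/3T3 host cells with β-galactosidase reporter T. cruzi · Doses – single 50 nL compound addition per well in DMSO · Reagent – 5000 T. cruzi trypomastigotes/well · Medium – Low-serum DMEM with 2% FBS · Timing – ≥90 h infection period, 3 h prior cell attachment · Evaluation – parasite load inhibition, % · Technique – GalScreen luminescence, 60 min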
# CSC inhib – cancer stem cell inhibition; cancer stem cell-like cells viability, luminescence; inhibition, % at 7.5 µM; actives 1.1% (n = 300,000); in the data active = inhibition above about 75%; inconclusive = no clear call, values can overlap the other calls; tested in HMLE shEcad cells
# Numbers stand for hits; n = inactive; u = inconclusive; x = no result shown.
SMILES,Calb FLC,HIF act,PolyA inh,Beta cell apopt,T cruzi inh,CSC inhib
C=CCn1c2ccccc2c2nnc(SCCN3CCCCC3)nc21,n,n,n,n,n,n
CC1=NN(C(N)=S)C(=O)C1N=Nc1cccc2ccccc12 (stereo not drawn),108.0,n,n,n,n,n
CSc1ccccc1NC(=O)C1=CC(c2cccs2)=NS(=O)(=O)N1C,n,n,n,n,n,x
C(=N\N(Cc1ccccc1)c1ccccc1)/c1cccnc1,n,n,n,n,n,n
COC(=O)c1cc(OC(=O)c2ccc(=O)[nH]c2)cc(C(=O)OC)c1,n,n,n,n,n,n
COc1cccc(N(C(=O)Cn2nnc(-c3ccc(C)cc3)n2)C(C(=O)NC(C)(C)C)c2c[nH]c3ccccc23)c1 (stereo not drawn),n,n,n,n,n,n
O=C(CN1CCC(NC(=O)c2ccco2)CC1)Nc1ccccc1[N+](=O)[O-],n,n,n,n,n,n
Cc1ccc(-c2ccc(OC(=O)c3ccc(=O)[nH]c3)c(C)c2)cc1,n,n,n,n,n,75.8
O=C(NC1CCCCC1)C(c1cccnc1)N(C(=O)CCl)c1ccc(F)cc1 (stereo not drawn),n,n,n,n,n,99
O=[N+]([O-])c1ccc(O)c(-c2cc(C(F)(F)F)nc(-c3ccccc3)n2)c1,n,n,n,119,n,88
Clc1ccc(OCc2nc(-c3ccccn3)no2)c(Br)c1,n,n,n,n,n,n
CC(=O)NC(c1ccc(Cl)cc1Cl)c1ccc2cccnc2c1O (stereo not drawn),n,246.1,n,n,62.1,n
Cc1ccc2cc3cc(C(=O)N(CC(=O)NC4CCCC4)c4cccc(C)c4C)sc3nc2c1,n,n,n,n,58.1,n
COc1ccc(CCNC(=S)NC2CCN(Cc3ccccc3)CC2)cc1,n,n,n,n,n,n
Cc1ccc(-c2[nH]ncc2/C=N/n2c(COc3ccccc3C)nc3ccccc3c2=O)cc1,n,n,n,93.1,n,n
Cc1cc([N+](=O)[O-])nn1Cc1ccc(C(=O)N/N=C/c2ccc(F)cc2)cc1,n,n,n,n,n,n
CN(CCCNC(=O)CCCOc1cc(=O)n(C)c2ccccc12)Cc1ccccc1,116,n,n,n,71,n
OCCN(CCO)CC(O)COc1ccc(C23CC4CC(CC(C4)C2)C3)cc1 (stereo not drawn),n,n,n,n,n,77.6
O=C(CCNC(=O)c1ccccc1)NNC(=O)c1ccccc1Br,x,x,x,n,x,n
Cc1ccc(S(=O)(=O)c2cc3cc(Br)ccc3oc2=O)cc1,n,n,n,n,n,n
N#Cc1nc(NCC(F)F)nc(Nc2cc(F)cc(F)c2)n1,x,x,x,n,x,n
Cc1ccc(S(=O)(=O)NNC(=O)c2ccc3ccccc3n2)cc1,n,n,n,n,n,n
COC(=O)C1=CN(C2CCCCC2)C=C(C(=O)OC)C1c1ccc2c(c1)OCO2,n,n,n,n,62,n
COc1cc(/C=C2\SC(=S)N(NS(=O)(=O)c3ccccc3)C2=O)ccc1O,n,n,85.0,n,n,n
COc1cccc(OC)c1C(=O)NC(=O)Nc1c(F)cc(F)cc1F,n,n,n,n,n,n
SMILES,Calb FLC,HIF act,PolyA inh,Beta cell apopt,T cruzi inh,CSC inhib
CCCCC(=O)NC(c1ccc(Cl)cc1)c1ccc2cccnc2c1O (stereo not drawn),97.0,86.3,n,96.7,71.4,153.0
COc1ccc(C(C(=O)NC2CCCCC2)N(C(=O)CCl)c2cccc(Cl)c2)cc1 (stereo not drawn),n,n,n,99,n,109
CCC(C)NC(=O)c1c(N)n(/N=C/c2ccccn2)c2nc3ccccc3nc12 (stereo not drawn),n,n,n,n,62,x
O=C(Nc1ccc(N2CCN(Cc3ccccc3F)CC2)cc1)c1ccc([N+](=O)[O-])o1,n,n,n,n,n,103
COCCCn1c(N)c(-c2nc3ccccc3n2C)c2nc3ccccc3nc21,n,n,n,n,n,n
Cc1cc(C)cc(C(=O)OCC(=O)NC(=O)NC2CCCC2)c1,x,x,x,n,x,x
CCCCOc1ccc(C(=O)N2CCNC(=O)C2)cc1,n,n,n,n,n,x
CCC[C@H](N[C@@H](C)C(=O)N1[C@H](C(=O)O)C[C@@H]2CCCC[C@@H]21)C(=O)OCC,x,x,x,n,x,n
O=C(Nc1cccc(F)c1)N1CCCC(CNS(=O)(=O)Cc2ccccc2)C1 (stereo not drawn),n,n,n,n,n,n
Cc1c2c(n3c(nc4ccccc43)c1C#N)N(CCN(C)C)CC2,n,n,n,n,70,n
CCN(Cc1nc2ccccc2c(=O)[nH]1)C(=O)c1ccc(C)c(NC(=O)c2ccco2)c1,x,x,x,n,x,x
O=C1c2cc(Br)ccc2N(Cc2ccc(Br)cc2)S(=O)(=O)C1c1cc(Cl)c(Cl)cc1[N+](=O)[O-] (stereo not drawn),x,x,x,n,x,108
O=C(NCCc1ccccc1)[C@@H]1CC=C[C@@H]2CCN(Cc3ccc(Cl)c(Cl)c3)C(=O)[C@@H]21,n,n,n,99,n,n
O=C(N/N=C/c1ccc(Cl)cc1Cl)Nc1ccccc1,117,n,x,n,n,n
COc1ccc(C(=O)NNC(=S)NC(=O)c2cccc([N+](=O)[O-])c2)cc1,81,n,n,n,n,n
CCc1c(-c2ccccc2)nc2sc3c(c2c1N)CCCC3,n,n,n,n,55,n
CN(Cc1ccco1)c1ncnc2ccc(-c3ccc4c(c3)OCO4)cc12,x,x,x,n,x,n
CCn1nc(C)c(CNC(=O)c2ccc(OC3CCN(Cc4ccccn4)CC3)cc2)c1C,n,n,n,79,n,n
Cc1cccc(-n2c(SCc3ccc([N+](=O)[O-])cc3)nnc2-c2c[nH]c3ccccc23)c1,n,n,n,n,65.5,x
FC(F)(F)c1cnc(NNC(=S)Nc2ccc(Cl)cc2)c(Cl)c1,n,n,n,93,n,n
CN1c2ccccc2Sc2cc(N)ccc21,n,n,n,x,71,n
CN(C)NC(=O)c1ccc([N+](=O)[O-])s1,n,n,n,n,n,n
N#Cc1c(NC(=O)CSc2n[nH]c(Cc3ccccc3)n2)oc(-c2ccccc2)c1-c1ccccc1,n,n,n,x,n,102
COc1ccc(OCC(O)CNC(=O)c2c(-c3ccccc3)noc2C)cc1 (stereo not drawn),n,n,n,n,n,n
CC(C)C[C@@H](CO)N1CCN(Cc2ccc([N+](=O)[O-])cc2)CCC1=O,n,n,n,n,n,n
O=S(=O)(Nc1ccc(O)c(Sc2nc3ccccc3s2)c1)c1ccc(F)cc1,n,n,n,n,n,n
Cc1ccc2nc(NC(=O)/C=C/c3ccc4c(c3)OCO4)sc2c1,n,n,n,83.8,n,n

# High-throughput results: PubChem, Broad Institute
